This is an account of results in ChEMBL document CHEMBL3580657, “Design and Evaluation of 3-(Benzylthio)benzamide Derivatives as Potent and Selective SIRT2 Inhibitors” (ACS Med Chem Lett, 2015).

Data set [1] addresses T1, NAD-dependent protein deacetylase sirtuin-2 (Homo sapiens) (UniProt Q8IXJ6).
T1 sequence (whole entry): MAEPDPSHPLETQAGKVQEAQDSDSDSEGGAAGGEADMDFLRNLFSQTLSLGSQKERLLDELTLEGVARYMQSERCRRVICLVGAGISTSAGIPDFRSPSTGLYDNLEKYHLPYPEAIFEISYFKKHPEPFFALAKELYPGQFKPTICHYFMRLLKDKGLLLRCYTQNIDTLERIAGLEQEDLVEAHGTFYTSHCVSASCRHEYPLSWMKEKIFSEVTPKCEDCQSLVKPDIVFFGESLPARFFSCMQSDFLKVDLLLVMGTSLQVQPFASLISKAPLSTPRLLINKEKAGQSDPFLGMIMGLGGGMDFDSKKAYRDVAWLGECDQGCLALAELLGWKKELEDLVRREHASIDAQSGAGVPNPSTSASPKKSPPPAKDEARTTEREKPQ
The data set can be described thus: Inhibition of SIRT2 (unknown origin) at 10 uM by Flour-de-Lys fluorescent biochemical assay. The method in brief:
(§1)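 Biochemical sirtuin deacetylation assays (SIRT1, SIRT2, SIRT3) run as in earlier work. Single 10 μM dose in triplicate. Primary screen was SIRT2, with SIRT1 and SIRT3 as counter-screens. A reference compound was included with each assay.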

In data set [2] the target is T2, NAD-dependent protein deacetylase sirtuin-2 (Homo sapiens, UniProt Q8IXJ6).
T2 sequence (Q8IXJ6 whole entry): T1 sequence (whole entry)
The experiment in a line: Inhibition of SIRT2 (unknown origin) by Flour-de-Lys fluorescent biochemical assay.

The target of data set [3] is T3, NAD-dependent protein deacetylase sirtuin-3, mitochondrial (Homo sapiens) (UniProt Q9NTG7).
T3 sequence (whole entry): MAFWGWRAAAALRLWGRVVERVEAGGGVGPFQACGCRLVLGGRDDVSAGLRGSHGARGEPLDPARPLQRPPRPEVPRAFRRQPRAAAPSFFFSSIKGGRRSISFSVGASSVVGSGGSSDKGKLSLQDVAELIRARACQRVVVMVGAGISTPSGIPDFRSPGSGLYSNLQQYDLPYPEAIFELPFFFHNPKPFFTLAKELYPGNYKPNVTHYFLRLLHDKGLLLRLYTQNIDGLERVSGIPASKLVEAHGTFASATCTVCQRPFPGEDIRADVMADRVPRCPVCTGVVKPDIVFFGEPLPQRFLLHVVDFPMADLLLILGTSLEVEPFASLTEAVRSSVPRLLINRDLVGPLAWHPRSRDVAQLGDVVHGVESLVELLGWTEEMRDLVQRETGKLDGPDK
The data set can be described thus: Inhibition of SIRT3 (unknown origin) at 10 uM by Flour-de-Lys fluorescent biochemical assay. The method in brief:
as §1

In data set [4] the target is T4, NAD-dependent protein deacetylase sirtuin-1 (Homo sapiens) (UniProt Q96EB6).
T4 sequence (whole entry): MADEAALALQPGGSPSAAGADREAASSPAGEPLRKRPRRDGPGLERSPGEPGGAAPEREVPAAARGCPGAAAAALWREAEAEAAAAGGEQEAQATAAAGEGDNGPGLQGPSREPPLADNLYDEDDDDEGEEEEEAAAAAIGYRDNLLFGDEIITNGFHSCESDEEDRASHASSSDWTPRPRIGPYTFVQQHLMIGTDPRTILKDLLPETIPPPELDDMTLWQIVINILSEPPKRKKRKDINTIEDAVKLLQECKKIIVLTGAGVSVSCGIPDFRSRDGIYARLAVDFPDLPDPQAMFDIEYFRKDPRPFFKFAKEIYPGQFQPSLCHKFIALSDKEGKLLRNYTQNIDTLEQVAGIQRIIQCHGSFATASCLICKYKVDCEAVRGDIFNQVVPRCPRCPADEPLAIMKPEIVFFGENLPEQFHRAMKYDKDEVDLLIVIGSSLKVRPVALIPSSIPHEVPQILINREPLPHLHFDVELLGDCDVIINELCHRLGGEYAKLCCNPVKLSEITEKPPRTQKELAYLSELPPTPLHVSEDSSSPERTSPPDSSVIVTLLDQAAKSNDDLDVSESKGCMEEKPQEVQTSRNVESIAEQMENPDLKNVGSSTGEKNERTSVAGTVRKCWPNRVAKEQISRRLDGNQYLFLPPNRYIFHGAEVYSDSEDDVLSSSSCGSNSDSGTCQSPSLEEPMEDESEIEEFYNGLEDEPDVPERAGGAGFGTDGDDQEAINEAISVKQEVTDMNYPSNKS
The data set can be described thus: Inhibition of SIRT1 (unknown origin) at 10 uM by Flour-de-Lys fluorescent biochemical assay. In short, it runs like this: as §1

Data set [5] addresses T5, NAD-dependent protein deacetylase sirtuin-2 (Rattus norvegicus) (UniProt Q5RJQ4).
T5 sequence (whole entry): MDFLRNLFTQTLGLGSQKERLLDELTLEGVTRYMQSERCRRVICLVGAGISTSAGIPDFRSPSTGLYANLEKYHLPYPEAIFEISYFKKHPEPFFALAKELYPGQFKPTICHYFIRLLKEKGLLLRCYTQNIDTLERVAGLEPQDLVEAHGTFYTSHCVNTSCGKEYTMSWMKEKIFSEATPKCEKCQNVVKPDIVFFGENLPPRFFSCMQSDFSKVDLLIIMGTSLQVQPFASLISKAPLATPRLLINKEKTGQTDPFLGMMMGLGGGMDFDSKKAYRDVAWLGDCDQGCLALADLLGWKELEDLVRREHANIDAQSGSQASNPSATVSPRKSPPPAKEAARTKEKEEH
The experiment in a line: Inhibition of SIRT2 in rat ST14A cells assessed as increase in alpha-tubulin K40 acetylation at 0.5 to 50 uM incubated for 6 hrs by SDS-PAGE and Western blotting method. The format is cell-based. The method in brief: (§2)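 Cells were treated with compound for 6 h across 0.5–50 μM. Extracts were resolved by SDS-PAGE and immunoblotted with an antibody to acetyl-K40 α-tubulin, with GAPDH as loading control. In ST14A, signal was normalized to GAPDH and quantified from blots.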

Data set [6] concerns the target T5, NAD-dependent protein deacetylase sirtuin-2 (Rattus norvegicus). The data set can be described thus: Inhibition of SIRT2 in rat PC12 cells expressing inducible HD103Q-EGFP fusion fragment of huntingtin mutant assessed as reduction in number and size of fluorescent polyQ inclusions at 5 uM treated simultaneously with 2.5 uM ecdysone-inducible gene inducer muristerone A for 24 hrs by fluorescence microscopy. The format is cell-based. The settings on record: PC-12. In short, it runs like this: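 PC12 cells carrying inducible HD103Q-EGFP huntingtin fragment were induced with 2.5 μM muristerone A for 24 h, simultaneous with compound at 25, 10 or 5 μM. PolyQ aggregation was scored by epifluorescence microscopy as number and size of fluorescent inclusions.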

Data set [7] has the same target. The experiment in a line: Inhibition of SIRT2 in rat ST14A cells assessed as increase in alpha-tubulin K40 acetylation at 25 uM incubated for 6 hrs by SDS-PAGE and Western blotting method. The format is cell-based. The method in brief: as §2
Data set [8] is described as follows: Toxicity in rat PC12 cells expressing inducible HD103Q-EGFP fusion fragment of huntingtin mutant assessed as effect on cell density at 5 uM by phase contrast microscopy. In kind it is cell-based. The following applies: pc-12, 5 µM.

The source made the active and inactive calls. The calls are words filed in the database; no cut-off is given here.

With `COc1ccc(C[S+]([O-])c2cccc(C(=O)Nc3ccc(C#N)cc3)c2)cc1` (stereo not drawn), the inhibition in data set [1] turned out to be 21%.
On the same count and under the same terms, under `O=C(Nc1ccc(Cl)cn1)c1cccc(S(=O)(=O)Cc2ccc(Cl)cc2)c1` stands 2%; under `C[S+]([O-])c1ccc(NC(=O)c2cccc([S+]([O-])Cc3ccc(Cl)cc3)c2)cc1` (stereo not drawn), 24%; under `O=C(Nc1ccc(Br)cc1)c1cccc(S(=O)(=O)Cc2ccc(Cl)cc2)c1`, 0%.
The same measure, in the same setting: under `O=C(Nc1ccc(Cl)cc1)c1cccc(S(=O)(=O)Cc2ccc(Cl)cc2)c1` stands 0%.
Take `N#Cc1ccc(NC(=O)c2cccc([S+]([O-])Cc3ccc(Cl)cc3)c2)cc1` (stereo not drawn): in data set [2] (read-out: IC50), the IC50 amounted to 7.1 µM. Further, the inhibition in data set [3] came out at 11%; in data set [1], 47%; in data set [4] it was 12%.
For `CS(=O)(=O)c1ccc(NC(=O)c2cccc(S(=O)(=O)Cc3ccc(Cl)cc3)c2)cc1`, the inhibition in data set [1] is 17%.
On to `C[S+]([O-])c1ccc(NC(=O)c2cccc(SCc3ccc(Cl)cc3)c2)cc1` (stereo not drawn), for which, in data set [2] (read-out: IC50), the IC50 was found to be 8.4 µM. Besides, the inhibition in data set [3] was 8%; in data set [1] it was 60%; in data set [5] it was “Dose-dependent effect”; in data set [4] it was 10%.
As for `N#Cc1ccc(NC(=O)c2cccc(SCc3ccc(Cl)cc3)c2)cc1`, the half-maximal inhibitory concentration (IC50) in data set [2] (read-out: IC50) worked out at 2.9 µM. Also, the inhibition was determined as 0% in data set [3], 81% in data set [1] and 8% in data set [4].
In the case of `CSc1ccc(CSc2cccc(C(=O)Nc3ccc(C#N)cc3)c2)cc1`, the inhibition result in data set [6] and in data set [7] was “Active” each time. Moreover, the IC50 in data set [2] (read-out: IC50) came to 2.4 µM. For the same compound, the inhibition was 0% in data set [3], 83% in data set [1] and 3% in data set [4]. Besides, the Activity result in data set [8] is “Non-toxic”.
On to `COc1ccc(CS(=O)(=O)c2cccc(C(=O)Nc3ccc(C#N)cc3)c2)cc1`, for which, in data set [2] (read-out: IC50), the IC50 was determined as 6.7 µM. The results for the inhibition in data set [3], in data set [1] and in data set [4] were 0%, 50% and 3%, respectively.
On to `N#Cc1ccc(NC(=O)c2cccc(S(=O)(=O)Nc3ccc(Cl)cn3)c2)cc1`, for which, in data set [2], the IC50 entry is recorded as “Not Active”.
In the case of `N#Cc1ccc(NC(=O)c2cccc(S(=O)(=O)Cc3ccc(Cl)cc3)c2)cc1`, in data set [2] (read-out: IC50), the IC50 was found to be 4.7 µM. In addition, the inhibition turned out to be 0% in data set [3], 40% in data set [1] and 0% in data set [4].
In turn, `CS(=O)(=O)c1ccc(NC(=O)c2cccc([S+]([O-])Cc3ccc(Cl)cc3)c2)cc1` (stereo not drawn) yielded an inhibition in data set [1] of 18%.
On the same count and under the same terms, the value for `O=C(Nc1ccc(Cl)nn1)c1cccc(S(=O)(=O)Cc2ccc(Cl)cc2)c1` was 0%; that for `CC(=O)c1ccc(NC(=O)c2cccc(S(=O)(=O)Cc3ccc(Cl)cc3)c2)cc1` was 23%.
